In ChEMBL document CHEMBL4118023, “Bioactive Pentacyclic Triterpene Ester Derivatives from Alnus viridis ssp. viridis Bark” (J Nat Prod, 2017) one finds IC50, Activity and selectivity ratio data, which are given here for 7 molecules.

Structures are written as SMILES.

By IC50 is commonly meant the concentration needed to halve the response being measured.

The subject of one data set is MRC5. Kind of data set: Cytotoxicity against human MRC5 cells assessed as reduction in cell viability after 48 hrs by MTT assay. The format is cell-based. Particulars: MRC5, 48 h. In a few lines:
(§1)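 Cells seeded at 1 × 10^4 per well, 24 h at 37 °C, 5% CO2, in RPMI-1640 with 10% FBS, penicillin and streptomycin. Compounds were prepared from DMSO stocks (50 mg/mL) and added at 2.5–50.0 μg/mL for 48 h; DMSO controls. MTT read-out; IC50 taken from a sigmoidal dose–response fit of % viability versus log concentration by nonlinear regression.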
On the technique in general: Tetrazolium dyes change colour on reduction, which living cells bring about.

Data set [1] relates to A549. Briefly: Induction of apoptosis in human A549 cells assessed as necrotic cells at cytotoxic IC50 after 24 hrs by Annexin V-FITC/propidium iodide staining based flow cytometry (reference value: 0.71%). In kind it is functional.
Data set [2] has as its system A549. Briefly: Induction of apoptosis in human A549 cells assessed as late apoptotic cells at cytotoxic IC50 after 24 hrs by Annexin V-FITC/propidium iodide staining based flow cytometry (reference value: 1.02%). The format is functional. For orientation: A flow cytometer gives signals particle by particle.
The subject of a further data set is A-375. Kind of data set: Cytotoxicity against human A375 cells assessed as reduction in cell viability after 48 hrs by MTT assay. In kind it is functional, cell-based. Particulars: for IC50: A-375, 48 h. In outline:
as §1

The subject of data set [3] is A549. Briefly: Induction of apoptosis in human A549 cells assessed as early apoptotic cells at cytotoxic IC50 after 24 hrs by Annexin V-FITC/propidium iodide staining based flow cytometry (reference value: 2.25%). The format is functional.
The nature of data set [4]: Selectivity index, ratio of IC50 for human MRC5 cells to IC50 for human A549 cells. The format is toxicity. Conditions: MRC5 cells versus A549 cells, read-out: Ratio IC50. In outline: (§2)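 Selectivity index is the IC50 in noncancerous MRC5 cells divided by the IC50 in the cancer line.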
A short description of data set [5]: Selectivity index, ratio of IC50 for human MRC5 cells to IC50 for human A375 cells. The format is toxicity. Particulars: MRC5 cells versus A375 cells, read-out: Ratio IC50. In outline: as §2
Data set [6] relates to A549. Briefly: Cytotoxicity against human A549 cells assessed as reduction in cell viability after 48 hrs by MTT assay. Particulars: for IC50: A549, 48 h. The format is functional, cell-based. In outline: as §1
Data set [7] has as its system A549. Briefly: Induction of apoptosis in human A549 cells assessed as live cells at cytotoxic IC50 after 24 hrs by Annexin V-FITC/propidium iodide staining based flow cytometry (reference value: 96.02%). The format is functional.

For `C=C(C)[C@@H]1CC[C@]2(C(=O)O)CC[C@]3(CO)[C@H](CC[C@@H]4[C@@]5(C)C[C@@H](OC(=O)/C=C/c6ccc(O)c(O)c6)[C@H](OC(=O)/C=C\c6ccc(O)cc6)C(C)(C)[C@@H]5CC[C@]43C)[C@@H]12`, the IC50 with MRC5 turned out to be 10 µM; in the data set on A-375, 3.8 µM; with A549 [6], 5 µM. Also, the Activity in the data set with A549 [1] is 0.93%; in the data set on A549 [2] it was 0.28%; with A-375, “Dose-dependent effect”; in the data set on A549 [3], 11.92%; in the data set with A549 [6], “Dose-dependent effect”; in the data set with A549 [7], 86.87%. The selectivity ratio in [4] was determined as 2; in [5], 2.66.

In the case of `CC1(C)CC[C@]2(C(=O)O)CC[C@]3(C)C(=CC[C@@H]4[C@@]5(C)C[C@@H](OC(=O)/C=C/c6ccc(O)c(O)c6)[C@H](O)C(C)(C)[C@@H]5CC[C@]43C)[C@@H]2C1`, the IC50 was 7.9 µM with MRC5, 11.8 µM with A-375 and 4.7 µM in the data set on A549 [6]. The Activity result in the data set with A-375 and in the data set with A549 [6] was “Dose-dependent effect” throughout. The selectivity ratio in data set [4] was determined as 1.66; in [5], 0.67.

As for `C=C(C)[C@@H]1CC[C@]2(C(=O)O)CC[C@]3(COC(=O)/C=C/c4ccc(O)c(O)c4)[C@H](CC[C@@H]4[C@@]5(C)CCC(=O)C(C)(C)[C@@H]5CC[C@]43C)[C@@H]12`, the IC50 with MRC5 turned out to be 9.7 µM; in the data set with A-375 it was 7.7 µM; in the data set on A549 [6] it was 15.5 µM. The Activity entry in the data set with A-375 and in the data set with A549 [6] was “Dose-dependent effect” throughout. Further, the selectivity ratio in data set [4] turned out to be 0.63; in data set [5], 1.25.

For the molecule `C=C(C)[C@@H]1CC[C@]2(C(=O)O)CC[C@]3(C)[C@H](CC[C@@H]4[C@@]5(C)CC[C@H](O)C(C)(C)[C@@H]5CC[C@]43C)[C@@H]12` [BETULINIC ACID], the results for the IC50 in the data set on MRC5, in the data set with A-375 and in the data set with A549 [6] were 32.8 µM, 43.7 µM and 43.7 µM, respectively. The Activity with A549 [1] was determined as 1.3%; in the data set with A549 [2] it was 2.24%; with A549 [3], 5.66%; in the data set on A549 [7] it was 90.8%. Moreover, the selectivity ratio in data set [4] and in [5] was 0.75 in each case.

Consider `C=C(C)[C@@H]1CC[C@]2(C(=O)O)CC[C@]3(CO)[C@H](CC[C@@H]4[C@@]5(C)C[C@@H](OC(=O)/C=C/c6ccc(O)c(O)c6)[C@H](O)C(C)(C)[C@@H]5CC[C@]43C)[C@@H]12`, for which the IC50 was found to be 18.5 µM in the data set with MRC5, 11.5 µM in the data set on A-375 and 15.4 µM with A549 [6]. Further, the Activity entry in the data set with A-375 and with A549 [6] was “Dose-dependent effect” each time. Further, the selectivity ratio in data set [4] was determined as 1.2; in [5], 1.6.

With `C=C(C)[C@@H]1CC[C@]2(C(=O)O)CC[C@]3(CO)[C@H](CC[C@@H]4[C@@]5(C)C[C@@H](OC(=O)/C=C/c6ccc(O)c(O)c6)[C@H](OC(=O)/C=C/c6ccc(O)cc6)C(C)(C)[C@@H]5CC[C@]43C)[C@@H]12`, the IC50 in the data set with MRC5 worked out at 7.8 µM; with A-375, 6.3 µM; in the data set with A549 [6], 6.3 µM. The Activity entry in the data set on A-375 and in the data set on A549 [6] was “Dose-dependent effect” each time. In addition, the selectivity ratio in data set [4] and in [5] was 1.25 in each case.

Regarding `C=C(C)[C@@H]1CC[C@]2(C(=O)O)CC[C@]3(C)[C@H](CC[C@@H]4[C@@]5(C)C[C@@H](OC(=O)/C=C/c6ccc(O)c(O)c6)[C@H](O)C(C)(C)[C@@H]5CC[C@]43C)[C@@H]12`, the IC50 with MRC5 was 7.9 µM; in the data set with A-375, 6.3 µM; in the data set on A549 [6], 15.8 µM. Also, the Activity result with A-375 and in the data set with A549 [6] was “Dose-dependent effect” throughout. For the same molecule, the selectivity ratio in data set [4] was 0.5; in [5] it was 1.25.
